Laboratory results taken from ChEMBL document CHEMBL4425095, “Novel Cephalosporins Selectively Active on Nonreplicating Mycobacterium tuberculosis” (J Med Chem, 2016).
≈ marks a conversion by molar mass, not a printed value. Calls of active or inactive are those of the source. The calls are words filed in the database; no cut-off is given here.

What was measured:
[1] = system: Mycobacterium tuberculosis; experiment: Antimycobacterial activity against non-replicating Mycobacterium tuberculosis mc2 6220 harboring panCD/lysA deletion mutant incubated for 3 days measured at OD580 = 0.1 by two-fold serial dilution method; assay type: functional
How it was run: (§1)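 M. tuberculosis mc26220 washed twice in PBS-tyloxapol and resuspended in Sauton's-based nonreplicating medium (pH 5.0, butyrate 0.05%, BSA, tyloxapol, lysine, pantothenate, 0.5 mM NaNO2). Incubated at 1% O2, 5% CO2 with 2-fold serially diluted compound from DMSO. After 3 days, diluted 5-fold in fresh replicating medium for outgrowth at 20% O2. Reported as MIC90.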

[2] = system: Mycobacterium tuberculosis; experiment: Antimycobacterial activity against replicating Mycobacterium tuberculosis mc2 6220 harboring panCD/lysA deletion mutant by two-fold serial dilution method; assay type: functional
How it was run: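 M. tuberculosis mc26220 in replicating medium supplemented with glycerol (final 0.5%), OADC, casamino acids 0.05%, lysine 240 μg/mL and pantothenate 24 μg/mL. Exposed to 2-fold serially diluted compound from DMSO. OD580 read after 7 days at 20% O2, 5% CO2. Reported as MIC90.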

[3] = system: Mycobacterium tuberculosis; experiment: Antimycobacterial activity against non-replicating Mycobacterium tuberculosis mc2 6220 harboring panCD/lysA deletion mutant incubated for 3 days measured at OD580 = 0.01 by two-fold serial dilution method; assay type: functional; how it was run: as §1
[4] = system: Mycobacterium tuberculosis; experiment: Antimycobacterial activity against non-replicating Mycobacterium tuberculosis mc2 6220 harboring panCD/lysA deletion mutant incubated for 7 days measured at OD580 = 0.01 by two-fold serial dilution method; assay type: functional; how it was run: as §1
[5] = system: Mycobacterium tuberculosis; experiment: Antimycobacterial activity against non-replicating Mycobacterium tuberculosis mc2 6220 harboring panCD/lysA deletion mutant incubated for 7 days measured at OD580 = 0.1 by two-fold serial dilution method; assay type: functional; how it was run: as §1
[6] = system: Mycobacterium tuberculosis; experiment: Antimycobacterial activity against non-replicating Mycobacterium tuberculosis mc2 6220 harboring panCD/lysA deletion mutant incubated for 6 days measured at OD580 = 0.01 by two-fold serial dilution method; assay type: functional; how it was run: as §1
[7] = system: Mycobacterium tuberculosis; experiment: Antimycobacterial activity against non-replicating Mycobacterium tuberculosis mc2 6220 harboring panCD/lysA deletion mutant incubated for 7 days measured at OD580 = 0.01 by high throughput screen assay; assay type: functional, organism-based
[8] = system: Mycobacterium tuberculosis; experiment: Antimycobacterial activity against replicating Mycobacterium tuberculosis mc2 6220 harboring panCD/lysA deletion mutant incubated for 3 days measured at OD580 = 0.01 by two-fold serial dilution method; assay type: functional
[9] = system: Mycobacterium tuberculosis; experiment: Antimycobacterial activity against non-replicating Mycobacterium tuberculosis mc2 6220 harboring panCD/lysA deletion mutant incubated for 6 days measured at OD580 = 0.1 by two-fold serial dilution method; assay type: functional; how it was run: as §1

Row | Structure (SMILES) | MIC90 [1] | MIC90 [2] | MIC90 [4] | MIC90 [5] | further results
1 | CC1=CS[C@@H]2[C@H](NC(=O)COc3ccccc3)C(=O)N2[C@H]1CO | >100 µg/mL | >100 µg/mL | – | – | –
2 | CCCOC(=O)C1=C(C)CS[C@@H]2[C@H](NC(=O)COc3ccccc3)C(=O)N12 | 1.76 µg/mL (≈ 4.51 µM) | >100 µg/mL | 0.64 µg/mL (≈ 1.64 µM) | 1.05 µg/mL (≈ 2.69 µM) | MIC90 [3]: 0.9 µg/mL (≈ 2.3 µM); MIC90 [6]: 0.64 µg/mL (≈ 1.64 µM); Activity [7]: Active; MIC90 [8]: >100 µg/mL; MIC90 [9]: 1.05 µg/mL (≈ 2.69 µM)
3 | CC1=C(C(=O)O)N2C(=O)[C@@H](NC(=O)[C@H](N)c3ccccc3)[C@H]2SC1 [CEPHALEXIN ANHYDROUS] | 61.35 µg/mL (≈ 177 µM) | 33.99 µg/mL (≈ 97.8 µM) | – | 100 µg/mL (≈ 288 µM) | MIC90 [3]: 97.93 µg/mL (≈ 282 µM); MIC90 [8]: 33.99 µg/mL (≈ 97.8 µM); MIC90 [9]: 70.42 µg/mL (≈ 203 µM)
4 | CCCc1noc(C2=C(C)CS[C@@H]3[C@H](NC(=O)Cc4ccc(Cl)cc4)C(=O)N23)n1 | 2.63 µg/mL (≈ 6.07 µM) | >100 µg/mL | – | – | –
5 | CCCOC(=O)N[C@@H]1C(=O)N2C(C(=O)OCCC)=C(C)CS[C@H]12 | 2.61 µg/mL (≈ 7.62 µM) | 55.44 µg/mL (≈ 162 µM) | – | – | MIC90 [3]: 3.11 µg/mL (≈ 9.08 µM); Activity [7]: Active; MIC90 [8]: 55.44 µg/mL (≈ 162 µM); MIC90 [9]: 0.52 µg/mL (≈ 1.52 µM)
6 | CCCOC[C@H]1C(C)=CS[C@@H]2[C@H](NC(=O)COc3ccccc3)C(=O)N21 | >100 µg/mL | >100 µg/mL | – | – | –
7 | CC1=C(c2nc(C)no2)N2C(=O)[C@@H](NC(=O)COc3ccc(C)cc3)[C@H]2SC1 | 7.42 µg/mL (≈ 18.5 µM) | >100 µg/mL | – | – | –
8 | C#CCOC(=O)C1=C(C)CS[C@@H]2[C@H](NC(=O)CCc3ccccc3)C(=O)N12 | 19.97 µg/mL (≈ 51.9 µM) | >100 µg/mL | – | – | MIC90 [3]: 1.11 µg/mL (≈ 2.89 µM)
9 | COCC1=C(C)CS[C@@H]2[C@H](NC(=O)COc3ccccc3)C(=O)N12 | >100 µg/mL | >96.74 µg/mL | – | – | –
10 | CC1=C(c2nc(C)no2)N2C(=O)[C@@H](NC(=O)COc3cccc(Cl)c3)[C@H]2SC1 | 2.59 µg/mL (≈ 6.15 µM) | >100 µg/mL | – | – | –
11 | C#CCOC(=O)C1=C(C)CS[C@@H]2[C@H](NC(=O)CCc3ccc(Cl)cc3)C(=O)N12 | 7.85 µg/mL (≈ 18.7 µM) | >100 µg/mL | – | – | MIC90 [3]: 0.56 µg/mL (≈ 1.34 µM)
12 | COC(=O)C1=C(C)CS[C@@H]2[C@H](NC(=O)CCc3ccc(OC)cc3)C(=O)N12 | – | 59.82 µg/mL (≈ 153 µM) | – | 3.28 µg/mL (≈ 8.4 µM) | MIC90 [3]: 0.39 µg/mL (≈ 0.999 µM)
13 | COc1ccc(OCC(=O)N[C@@H]2C(=O)N3C(c4nc(C)no4)=C(C)CS[C@H]23)cc1 | 14.57 µg/mL (≈ 35 µM) | >100 µg/mL | – | – | –
14 | CCCN[C@@H]1C(=O)N2C(C(=O)OCCC)=C(C)CS[C@H]12 | 2.69 µg/mL (≈ 9.01 µM) | >100 µg/mL | – | – | MIC90 [3]: 0.7 µg/mL (≈ 2.35 µM); Activity [7]: Active; MIC90 [8]: >100 µg/mL; MIC90 [9]: 0.45 µg/mL (≈ 1.51 µM)
15 | CCCCOc1ccc(CCC(=O)N[C@@H]2C(=O)N3C(c4nc(C)no4)=C(C)CS[C@H]23)cc1 | 59.36 µg/mL (≈ 130 µM) | >100 µg/mL | – | – | –
16 | CCCc1noc(C2=C(C)CS[C@@H]3[C@H](NC(=O)COc4ccc(C)cc4)C(=O)N23)n1 | 14.31 µg/mL (≈ 33.4 µM) | >100 µg/mL | – | – | –
17 | COc1ccc(CCC(=O)N[C@@H]2C(=O)N3C(c4nc(C)no4)=C(C)CS[C@H]23)cc1 | – | >100 µg/mL | 1.13 µg/mL (≈ 2.73 µM) | 1.68 µg/mL (≈ 4.05 µM) | –

Row | Structure (SMILES) | MIC90 [1] | MIC90 [2] | MIC90 [4] | MIC90 [5] | further results
18 | CCCc1noc(C2=C(C)CS[C@@H]3[C@H](NC(=O)CCc4ccc(OC)cc4)C(=O)N23)n1 | – | >100 µg/mL | 0.37 µg/mL (≈ 0.836 µM) | 0.67 µg/mL (≈ 1.51 µM) | –
19 | COC(=O)C1=C(C)CS[C@@H]2[C@H](NC(=O)COc3ccccc3)C(=O)N12 | – | >100 µg/mL | 2.07 µg/mL (≈ 5.71 µM) | 2.93 µg/mL (≈ 8.08 µM) | –
20 | CCOC(=O)C1=C(C)CS[C@@H]2[C@H](NC(=O)CCc3ccccc3)C(=O)N12 | – | >100 µg/mL | 0.47 µg/mL (≈ 1.26 µM) | 1.15 µg/mL (≈ 3.07 µM) | –
21 | CCCCOC(=O)C1=C(C)CS[C@@H]2[C@H](NC(=O)COc3ccc(Cl)cc3)C(=O)N12 | – | >100 µg/mL | 0.43 µg/mL (≈ 0.98 µM) | 1.01 µg/mL (≈ 2.3 µM) | –
22 | CCOC(=O)C1=C(C)CS[C@@H]2[C@H](NC(=O)COc3ccccc3)C(=O)N12 | – | 57.85 µg/mL (≈ 154 µM) | 0.66 µg/mL (≈ 1.75 µM) | 1.71 µg/mL (≈ 4.54 µM) | –
23 | COC(=O)C1=C(C)CS[C@@H]2[C@H](NC(=O)CCc3ccccc3)C(=O)N12 | – | >100 µg/mL | 10.4 µg/mL (≈ 28.9 µM) | 1.27 µg/mL (≈ 3.52 µM) | –
24 | CCC(C)OC(=O)C1=C(C)CS[C@@H]2[C@H](NC(=O)CCc3ccc(OC)cc3)C(=O)N12 (some centres not stated) | – | >100 µg/mL | 1.57 µg/mL (≈ 3.63 µM) | 2.95 µg/mL (≈ 6.82 µM) | –
25 | CCCOC(=O)C1=C(C)CS[C@@H]2[C@H](NC(=O)COc3ccc(Cl)cc3)C(=O)N12 | – | >100 µg/mL | 0.66 µg/mL (≈ 1.55 µM) | 1.34 µg/mL (≈ 3.15 µM) | –
26 | CC1=C(c2nc(C)no2)N2C(=O)[C@@H](NC(=O)COc3ccc(Cl)cc3)[C@H]2SC1 | – | >100 µg/mL | 1.2 µg/mL (≈ 2.85 µM) | 1.72 µg/mL (≈ 4.09 µM) | –
27 | COC(=O)C1=C(C)CS[C@@H]2[C@H](NC(=O)[C@@H](c3ccccc3)N(C)C)C(=O)N12 | – | >100 µg/mL | >38.95 µg/mL | >38.95 µg/mL | –
28 | C=CC1=C(C(=O)O)N2C(=O)[C@@H](NC(=O)/C(=N\O)c3csc(N)n3)[C@H]2SC1 | – | 4.11 µg/mL (≈ 10.4 µM) | 77.84 µg/mL (≈ 197 µM) | >100 µg/mL | –
29 | CCOC(=O)C1=C(C)CS[C@@H]2[C@H](NC(=O)CCc3ccc(OC)cc3)C(=O)N12 | – | 21.37 µg/mL (≈ 52.8 µM) | 0.4 µg/mL (≈ 0.989 µM) | 0.51 µg/mL (≈ 1.26 µM) | –
30 | CCCOC(=O)C1=C(C)CS[C@@H]2[C@H](NC(=O)CCc3ccc(OC)cc3)C(=O)N12 | – | >100 µg/mL | <0.2 µg/mL | <0.2 µg/mL | –
31 | CCCc1noc(C2=C(C)CS[C@@H]3[C@H](NC(=O)CCc4ccccc4Cl)C(=O)N23)n1 | – | >100 µg/mL | 0.52 µg/mL (≈ 1.16 µM) | 1.27 µg/mL (≈ 2.84 µM) | –
32 | CCCCOC(=O)C1=C(C)CS[C@@H]2[C@H](NC(=O)CCc3ccccc3)C(=O)N12 | – | >100 µg/mL | 0.21 µg/mL (≈ 0.522 µM) | <0.24 µg/mL | –
33 | CC1=C(c2nc(C)no2)N2C(=O)[C@@H](NC(=O)COc3ccc(C(F)(F)F)cc3)[C@H]2SC1 | 5.26 µg/mL (≈ 11.6 µM) | >100 µg/mL | – | – | –
34 | CC1=C(C(=O)O)N2C(=O)[C@@H](NC(=O)CCc3ccc(Br)cc3)[C@H]2SC1 | – | 96.13 µg/mL (≈ 226 µM) | >42.53 µg/mL | >42.53 µg/mL | –
